# “And” between values parts separate entries of the source, which are not always exact repeats. Identical values can stand only once. “Also recorded” adds a separate entry of the source.
# Tests used:
# [1] = system: primary mouse T cells (AND TCR transgenic), NFAT; assay: NFAT nuclear translocation of AND TCR T cells on pMHC supported bilayers; type: cell-based; conditions: for agonist strength (in words): AND TCR
# Summary of the method: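 Primary AND TCR-transgenic mouse T cells were retrovirally spinfected with NFAT-GFP (polybrene 4 μg/ml, days 3–4 post-activation) and sorted; most runs used NFAT-mCherry. Cells were added at 37°C onto Ni-chelating supported bilayers carrying His-tagged ICAM-1 (100–200 μm−2) and peptide-loaded MHC (0.1–2 μm−2). Landing was scored by RICM. NFAT activation was the nuclear/cytosolic intensity ratio. Threshold was the density near half-maximal response, with >30 cells per condition over five experiments.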
# AND TCR T cells [2] = type: cell-based, mouse
# AND TCR T cells [3] = type: cell-based, mouse; remark: listed apart in the source
# Summary of the method: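 For each T cell, binding events and total dwell time were counted from RICM landing to first NFAT translocation. Counts were corrected for undetected prebleached events and for short events (0.8 s up to the time-lapse interval). Costimulation used His10-tagged recombinant murine CD80 ectodomain on the bilayer at 100–300 molecules/μm2. There were 7–15 cells per condition from three to seven experiments.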
# AND TCR [4] = assay: Calculated probability of long-dwelling pMHC-TCR binding events; design: species or system mouse; conditions: single exponential unbinding kinetics from mean dwell time
# Summary of the method: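 The probability that a binding event lasts 40 s was calculated assuming single-exponential unbinding at the fitted, photobleaching-corrected mean dwell time. The 40 s receptor-level threshold came from spatiotemporal correlation analysis of pMHC trajectories grouped into signaling clusters.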
# AND TCR [5] = assay: Single-molecule TIRF imaging of pMHC-TCR binding events; design: species or system mouse; conditions: for pMHC-TCR binding / mobility under T cell (in words): 37°C, single-molecule TIRF
# Summary of the method: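 Atto647N-peptide-MHC binding under live T cells was imaged at 37°C by single-molecule TIRF, either at 2.5 mW/cm2 with 20 ms exposures or at 0.1 mW/cm2 with 500 ms exposures. Single-step unbinding was confirmed by Bayesian change-point detection. Dwell-time distributions (>3000 trajectories, ≥25 cells) were fitted to a single exponential and corrected for photobleaching using bilayer pMHC imaged under identical conditions. Bound fraction was normalised to RICM contact area.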
# 5c.c7 recombinant TCR = 5c.c7 recombinant TCR binding to MCC pMHC; ref [9], [10]; cited from earlier work
# [6] = low T102S pMHC density, cells that activated NFAT
molecule,measurement,setting,value
ANERADLIAYLKQASK [T102S pMHC],agonist strength (in words),[1],weak agonist
same,NFAT activation probability at low density,[1]; low T102S density,5% and ~ 5%
same,time to NFAT translocation (comparison in words),[1]; low T102S density vs threshold densities,took longer to translocate NFAT than those at threshold densities of either MCC or T102S pMHCs
same,NFAT activation probability at threshold density,[1]; threshold pMHC density,32%
same,"number of correlated pMHC tracks, activating cells","AND TCR T cells [2]; low T102S pMHC density, 30-s window, cells that activated NFAT",between two and nine correlated pMHC tracks
same,"number of correlated pMHC tracks, nonactivating cells","AND TCR T cells [2]; low T102S pMHC density, 30-s window, cells that did not activate NFAT",zero to three correlated pMHC tracks
same,"binding events within 2 mm and 30 s of another binding event, activating cells",AND TCR T cells [2]; [6],90%
same,effective mean dwell time after spatiotemporal correlation (in words),AND TCR T cells [2]; [6],could resemble long-dwelling MCC pMHC binding inputs in terms of mean dwell time
same,"binding events within the same space and time (2 mm, 30 s), nonactivating cells","AND TCR T cells [2]; low T102S pMHC density, cells that did not activate NFAT",68%
same,number of spatiotemporally correlated tracks (comparison in words),AND TCR T cells [2]; threshold conditions,more spatiotemporally correlated pMHC tracks than those exposed to MCC
same,rate of dwell time accumulation (in words),"AND TCR T cells [3]; low T102S density, activating cells vs cells that did not activate",indistinguishable from cells that did not active NFAT at threshold densities
same,probability that a pMHC-TCR binding event dwells for 40 s,AND TCR [4],0.02
"ANERADLIAYLKQATK [MCC pMHC, Moth cytochrome C 88–103 peptide]",agonist strength (in words),[1],strong agonist
same,probability that a pMHC-TCR binding event dwells for 40 s,AND TCR [4],0.43
same,pMHC-TCR binding / mobility under T cell (in words),AND TCR [5],bimodal mobility under a T cell (cyan) and unimodal mobility on the free supported membrane; also recorded: a substantial fraction of the all pMHC under the T cell are bound as long-lived species
same,difference in affinity MCC pMHC vs T102S pMHC,AND TCR [5]; range covered by strong and weak agonist,fivefold
same,"mean dwell time (<τoff>), 5c.c7 TCR",5c.c7 recombinant TCR,7.2 s
ANERADLIAYPKAATKF [K3 pMHC],agonist strength (in words),[1],moderate agonist
"ANERAELIAYLTQAAKGGSC [null pMHC, reference compound]",pMHC-TCR binding / mobility under T cell (in words),AND TCR [5],did not exhibit slowed pMHC-TCR complexes
"CD80: murine costimulatory ligand CD80 (B7), recombinant, secreted, truncated ectodomain with a flexible linker and decahistidine tag (protein, UniProt Q00609 38-246, looked up, extracellular domain flexible linker and decahistidine tag) extracellular domain: VDEQLSKSVKDKVLLPCRYNSPHEDESEDRIYWQKHDKVVLSVIAGKLKVWPEYKNRTLYDNTTYSLIILGLVLSDRGTYSCVVQKKERGTYEVKHLALVKLSIKADFSTPNITESGNPSADTKRITCFASGGFPKPRFSWLENGRELPGINTTISQDPESELYTISSQLDFNTTRNHTIKCLIKYGDAHVSEDFTWEKPPEDPPDSKN",effect of costimulation on activation (in words),"AND TCR T cells [3]; CD80 on bilayer, 100 to 300 molecules/μm^2, cells that activated NFAT","cells that activated NFAT experienced a decrease in the time to activation, accumulated binding events, and cumulative dwell time"

# Reference: PMC6598675 (Science signaling, 2019)
